Test results reported in ChEMBL document CHEMBL1123345, “2-Alkyl-substituted 1,1-bis(4-acetoxyphenyl)-2-phenylethenes. Estrogen receptor affinity, estrogenic and antiestrogenic properties, and mammary tumor inhibiting activity” (1986).

Columns and labels:
[1] = biological target: T1, Estrogen receptor (Mus musculus) (UniProt O08537+P19785); assay: Estrogenic effect in uterotrophic assay in immature mice at 5 ug dose; type: functional
Method in brief: (§1)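 Immature female NMRI mice (10–12 g, 20 days old, 10 per group) injected sc daily for 3 days with compound in olive oil (0.1 mL/mouse), dose per animal per day. Uteri removed 24 h after last dose, Bouin-fixed, dried, weighed. Effect = uterus dry weight (mg)/body weight (g) × 100. Activity = (E_T − E_V)/(E_S − E_V) × 100, with estrone 0.4 μg standard as 100%.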

[2] = biological target: T1, Estrogen receptor (Mus musculus); assay: Estrogenic effect in uterotrophic assay in immature mice at 1 ug dose; type: functional; method in brief: as §1
[3] = biological target: T1, Estrogen receptor (Mus musculus); assay: Estrogenic effect in uterotrophic assay in immature mice at 25 ug dose; type: functional; method in brief: as §1
[4] = biological target: T1, Estrogen receptor (Mus musculus); assay: Anti-estrogenic effect in uterotrophic assay in immature mice at 5 ug dose; type: functional
Method in brief: (§2)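 Immature female NMRI mice (10–12 g, 20 days old, 10 per group) given test compound sc daily for 3 days in olive oil (0.1 mL/mouse), dose per animal per day, with estrone stimulating uterine growth. Uteri removed 24 h after last injection, Bouin-fixed, dried and weighed. Read-out is % inhibition of estrone-stimulated uterine growth.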

[5] = biological target: T1, Estrogen receptor (Mus musculus); assay: Estrogenic effect in uterotrophic assay in immature mice at 100 ug dose; type: functional; method in brief: as §1
Mus musculus = assay: In vivo inhibition of hormone-dependent MXT mammary tumor in mice; type: functional
Method in brief: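 BDF1 mice bearing transplanted hormone-dependent MXT mammary tumor (line 3.2). From day 1 after transplantation, compounds given sc 3 times weekly in olive oil (0.1 mL/mouse) for 6 weeks, at doses equimolar to 3 × 8 mg/kg per week. Tumors excised, washed in 0.9% NaCl, blotted, weighed. T/C % = treated/solvent-control tumor weight × 100, mean of 10 animals. Mann–Whitney–Wilcoxon U test, α ≤ 0.05.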

[6] = biological target: T1, Estrogen receptor (Mus musculus); assay: Anti-estrogenic effect in uterotrophic assay in immature mice at 1.0 ug dose; type: functional; method in brief: as §2
[7] = biological target: T1, Estrogen receptor (Mus musculus); assay: In vivo inhibition of uterine growth in hormone-dependent MXT mammary tumor bearing mice; type: functional, organism-based
Method in brief: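 MXT tumor-bearing BDF1 mice dosed sc 3 times weekly for 6 weeks in olive oil at doses equimolar to 3 × 8 mg/kg per week. Uterotrophic effect measured at end of therapy. T/C % = treated/solvent-control uterotrophic effect × 100, mean of 10 animals. U test (Wilcoxon, Mann, Whitney), α ≤ 0.05.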

[8] = biological target: T1, Estrogen receptor (Mus musculus); assay: Anti-estrogenic effect in uterotrophic assay in immature mice at 25 ug dose; type: functional; method in brief: as §2

T1 sequence (O08537 whole entry, looked up): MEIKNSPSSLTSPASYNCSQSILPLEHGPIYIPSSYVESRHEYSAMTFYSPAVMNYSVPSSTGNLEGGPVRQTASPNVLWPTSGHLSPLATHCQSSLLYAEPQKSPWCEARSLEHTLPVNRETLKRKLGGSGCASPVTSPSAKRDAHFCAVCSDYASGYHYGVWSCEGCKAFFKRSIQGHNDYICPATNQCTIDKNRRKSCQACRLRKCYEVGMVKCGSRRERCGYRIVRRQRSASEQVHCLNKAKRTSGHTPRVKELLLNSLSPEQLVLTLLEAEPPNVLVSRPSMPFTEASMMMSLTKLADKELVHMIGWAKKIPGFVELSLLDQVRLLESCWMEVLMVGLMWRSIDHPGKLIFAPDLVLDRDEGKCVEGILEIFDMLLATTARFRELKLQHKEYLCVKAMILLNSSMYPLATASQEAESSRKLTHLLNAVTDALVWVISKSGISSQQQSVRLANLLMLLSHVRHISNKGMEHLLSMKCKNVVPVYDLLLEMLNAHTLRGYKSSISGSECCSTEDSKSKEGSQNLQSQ
T1 sequence (P19785 whole entry, looked up): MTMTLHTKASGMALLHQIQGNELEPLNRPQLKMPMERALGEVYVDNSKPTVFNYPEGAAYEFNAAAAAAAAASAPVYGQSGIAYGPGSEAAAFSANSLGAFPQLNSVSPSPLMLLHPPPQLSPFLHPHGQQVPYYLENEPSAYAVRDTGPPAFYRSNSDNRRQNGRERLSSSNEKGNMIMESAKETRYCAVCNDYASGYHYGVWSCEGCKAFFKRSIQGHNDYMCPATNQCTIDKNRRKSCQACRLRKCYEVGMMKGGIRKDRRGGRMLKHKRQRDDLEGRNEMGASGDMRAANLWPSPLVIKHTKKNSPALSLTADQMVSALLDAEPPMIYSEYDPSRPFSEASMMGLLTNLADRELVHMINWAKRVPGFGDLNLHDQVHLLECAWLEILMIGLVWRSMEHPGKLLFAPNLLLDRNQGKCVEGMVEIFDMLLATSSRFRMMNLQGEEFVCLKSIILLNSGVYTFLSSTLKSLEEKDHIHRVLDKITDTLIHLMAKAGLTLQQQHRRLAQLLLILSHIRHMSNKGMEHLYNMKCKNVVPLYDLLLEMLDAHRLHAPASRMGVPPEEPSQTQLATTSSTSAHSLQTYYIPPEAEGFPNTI

Structure (SMILES)	Activity [1]	Activity [2]	Activity [3]	inhibition [4] [%]	Activity [5]	T/C (Mus musculus) [%]	inhibition [6] [%]	T/C [7] [%]	inhibition [8] [%]
CC(=O)Oc1ccc(C(=C(c2ccccc2)C(C)C)c2ccc(OC(C)=O)cc2)cc1	87	60	100	0	117	0.2	0	128	–
CC(=O)Oc1ccc(C(=Cc2ccccc2)c2ccc(OC(C)=O)cc2)cc1	13	11	99	0	116	64.3	26	54.8	–
CCC(=C(c1ccc(OC(C)=O)cc1)c1ccc(OC(C)=O)cc1)c1ccccc1	72	37	98	0	107	0.4	0	124	–
CC(=O)Oc1ccc(C(=C(CC(F)(F)F)c2ccccc2)c2ccc(OC(C)=O)cc2)cc1	140	62	108	–	86	43.1	0	128	–
CCC1(c2ccccc2)OC1(c1ccc(OC(C)=O)cc1)c1ccc(OC(C)=O)cc1 (stereo not drawn)	2	2	33	5	60	78.9	23	77.9	0
CC(=O)Oc1ccc(C(=C(C)c2ccccc2)c2ccc(OC(C)=O)cc2)cc1	108	125	83	–	78	0.3	–	120	–
CC/C(=C(\c1ccccc1)c1ccc(OCCN(C)C)cc1)c1ccccc1 [TAMOXIFEN]	–	–	–	–	–	9.8	–	–	–
CCCC(=C(c1ccc(OC(C)=O)cc1)c1ccc(OC(C)=O)cc1)c1ccccc1	42	31	90	0	114	61.1	19	93.3	–
CCC(c1ccccc1)C(c1ccc(OC(C)=O)cc1)c1ccc(OC(C)=O)cc1 (stereo not drawn)	42	17	79	0	83	69.1	27	73.7	–
